How the values were obtained:
[1] = biological target: Nitric oxide synthase, inducible (Homo sapiens, UniProt P35228); experiment: Inhibition of human recombinant iNOS using 1 mM […] and 2 uM L-arginine after 30 mins
In short: (§1)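 Recombinant human NOS, scintillation proximity kit. Buffer: 50 mM Tris pH 7.4, 1.0 mM NADPH, 3.8 μM each of FMN, FAD and tetrahydrobiopterin, 2.0 mM DTT, 2.0 μM L-arginine. eNOS and nNOS buffer also had 20 μg/mL calmodulin and 1 mM CaCl2. Started with [3H]arginine, 30 min at room temperature, stopped with yttrium-silicate arginine-binding beads, counted after 2 h settling. IC50 mean ± SD, N ≥ 3.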

Nitric oxide synthase 1 = Nitric oxide synthase 1 (Homo sapiens, UniProt P29475); experiment: Inhibition of human recombinant nNOS using 1 mM […] and 2 uM L-arginine after 30 mins; in short: as §1
Sequence of Nitric oxide synthase 1 (P29475 whole entry): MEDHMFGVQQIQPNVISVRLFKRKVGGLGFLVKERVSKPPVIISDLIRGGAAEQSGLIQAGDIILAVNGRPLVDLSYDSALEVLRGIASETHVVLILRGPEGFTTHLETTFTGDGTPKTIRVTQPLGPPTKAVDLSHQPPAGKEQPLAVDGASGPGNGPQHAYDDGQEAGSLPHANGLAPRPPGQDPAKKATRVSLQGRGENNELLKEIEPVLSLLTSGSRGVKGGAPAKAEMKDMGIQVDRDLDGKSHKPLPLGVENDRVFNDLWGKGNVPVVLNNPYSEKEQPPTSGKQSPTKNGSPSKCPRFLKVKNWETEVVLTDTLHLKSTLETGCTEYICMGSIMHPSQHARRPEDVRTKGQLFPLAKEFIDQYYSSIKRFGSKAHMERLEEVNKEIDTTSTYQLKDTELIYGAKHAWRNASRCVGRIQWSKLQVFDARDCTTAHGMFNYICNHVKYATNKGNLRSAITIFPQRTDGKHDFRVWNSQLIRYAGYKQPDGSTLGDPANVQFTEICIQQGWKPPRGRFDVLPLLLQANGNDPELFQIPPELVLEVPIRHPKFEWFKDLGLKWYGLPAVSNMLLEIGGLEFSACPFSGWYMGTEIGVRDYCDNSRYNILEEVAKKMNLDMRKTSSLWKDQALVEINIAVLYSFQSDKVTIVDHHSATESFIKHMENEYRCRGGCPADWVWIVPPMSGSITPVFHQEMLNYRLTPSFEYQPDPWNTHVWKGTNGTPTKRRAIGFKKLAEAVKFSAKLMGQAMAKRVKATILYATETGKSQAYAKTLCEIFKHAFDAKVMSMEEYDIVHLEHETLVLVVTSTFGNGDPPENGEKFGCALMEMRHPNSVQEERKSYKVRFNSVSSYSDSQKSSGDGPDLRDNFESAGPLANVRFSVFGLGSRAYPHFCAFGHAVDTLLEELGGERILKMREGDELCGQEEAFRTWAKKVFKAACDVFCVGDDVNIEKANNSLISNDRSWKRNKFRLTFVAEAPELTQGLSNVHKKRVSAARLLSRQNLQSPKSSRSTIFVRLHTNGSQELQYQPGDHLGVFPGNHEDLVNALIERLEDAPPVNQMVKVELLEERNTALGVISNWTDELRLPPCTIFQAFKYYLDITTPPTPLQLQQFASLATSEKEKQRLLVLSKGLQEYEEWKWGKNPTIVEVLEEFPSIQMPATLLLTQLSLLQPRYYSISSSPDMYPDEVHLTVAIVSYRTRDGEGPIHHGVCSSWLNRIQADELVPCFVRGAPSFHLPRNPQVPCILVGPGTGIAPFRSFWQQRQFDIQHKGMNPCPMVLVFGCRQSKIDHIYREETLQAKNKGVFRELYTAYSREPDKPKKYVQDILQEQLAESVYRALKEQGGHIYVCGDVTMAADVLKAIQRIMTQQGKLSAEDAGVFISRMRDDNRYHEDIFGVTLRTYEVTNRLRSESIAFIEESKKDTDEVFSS

Nitric oxide synthase 3 = biological target: T1, Nitric oxide synthase 3 (Homo sapiens, UniProt P29474); experiment: Inhibition of human recombinant eNOS using 1 mM […] and 2 uM L-arginine after 30 mins; in short: as §1
T1 sequence (P29474 whole entry): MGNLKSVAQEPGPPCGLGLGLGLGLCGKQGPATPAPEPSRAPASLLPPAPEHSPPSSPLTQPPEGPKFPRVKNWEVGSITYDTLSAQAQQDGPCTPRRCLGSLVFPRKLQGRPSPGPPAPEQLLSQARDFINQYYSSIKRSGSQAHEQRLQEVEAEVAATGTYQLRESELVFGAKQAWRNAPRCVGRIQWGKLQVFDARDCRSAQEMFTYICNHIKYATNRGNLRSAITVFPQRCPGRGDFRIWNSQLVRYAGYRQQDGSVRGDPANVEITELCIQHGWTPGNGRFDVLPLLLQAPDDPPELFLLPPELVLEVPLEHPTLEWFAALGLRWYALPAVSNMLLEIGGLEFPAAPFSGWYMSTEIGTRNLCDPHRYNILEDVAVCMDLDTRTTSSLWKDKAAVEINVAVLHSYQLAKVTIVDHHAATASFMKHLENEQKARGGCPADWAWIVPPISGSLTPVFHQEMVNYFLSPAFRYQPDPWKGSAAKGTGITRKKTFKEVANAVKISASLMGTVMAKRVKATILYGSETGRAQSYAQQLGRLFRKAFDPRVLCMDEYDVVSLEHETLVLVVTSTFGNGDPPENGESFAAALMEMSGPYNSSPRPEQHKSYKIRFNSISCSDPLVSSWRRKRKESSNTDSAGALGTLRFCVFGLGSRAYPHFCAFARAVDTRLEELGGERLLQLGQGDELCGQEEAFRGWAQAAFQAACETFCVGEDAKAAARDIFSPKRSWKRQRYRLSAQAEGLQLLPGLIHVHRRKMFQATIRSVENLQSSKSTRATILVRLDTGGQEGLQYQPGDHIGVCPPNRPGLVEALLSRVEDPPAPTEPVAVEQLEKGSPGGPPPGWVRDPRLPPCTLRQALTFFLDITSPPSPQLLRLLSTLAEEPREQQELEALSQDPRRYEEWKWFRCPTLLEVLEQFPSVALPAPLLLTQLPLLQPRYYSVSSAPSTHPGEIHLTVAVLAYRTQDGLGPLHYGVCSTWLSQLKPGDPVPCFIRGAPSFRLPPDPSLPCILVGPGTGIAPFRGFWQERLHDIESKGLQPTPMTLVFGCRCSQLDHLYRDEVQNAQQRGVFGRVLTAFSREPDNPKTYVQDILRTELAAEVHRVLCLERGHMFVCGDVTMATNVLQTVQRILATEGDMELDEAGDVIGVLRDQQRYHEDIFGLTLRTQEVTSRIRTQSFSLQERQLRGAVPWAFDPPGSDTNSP

Sequence of Nitric oxide synthase, inducible (P35228 whole entry): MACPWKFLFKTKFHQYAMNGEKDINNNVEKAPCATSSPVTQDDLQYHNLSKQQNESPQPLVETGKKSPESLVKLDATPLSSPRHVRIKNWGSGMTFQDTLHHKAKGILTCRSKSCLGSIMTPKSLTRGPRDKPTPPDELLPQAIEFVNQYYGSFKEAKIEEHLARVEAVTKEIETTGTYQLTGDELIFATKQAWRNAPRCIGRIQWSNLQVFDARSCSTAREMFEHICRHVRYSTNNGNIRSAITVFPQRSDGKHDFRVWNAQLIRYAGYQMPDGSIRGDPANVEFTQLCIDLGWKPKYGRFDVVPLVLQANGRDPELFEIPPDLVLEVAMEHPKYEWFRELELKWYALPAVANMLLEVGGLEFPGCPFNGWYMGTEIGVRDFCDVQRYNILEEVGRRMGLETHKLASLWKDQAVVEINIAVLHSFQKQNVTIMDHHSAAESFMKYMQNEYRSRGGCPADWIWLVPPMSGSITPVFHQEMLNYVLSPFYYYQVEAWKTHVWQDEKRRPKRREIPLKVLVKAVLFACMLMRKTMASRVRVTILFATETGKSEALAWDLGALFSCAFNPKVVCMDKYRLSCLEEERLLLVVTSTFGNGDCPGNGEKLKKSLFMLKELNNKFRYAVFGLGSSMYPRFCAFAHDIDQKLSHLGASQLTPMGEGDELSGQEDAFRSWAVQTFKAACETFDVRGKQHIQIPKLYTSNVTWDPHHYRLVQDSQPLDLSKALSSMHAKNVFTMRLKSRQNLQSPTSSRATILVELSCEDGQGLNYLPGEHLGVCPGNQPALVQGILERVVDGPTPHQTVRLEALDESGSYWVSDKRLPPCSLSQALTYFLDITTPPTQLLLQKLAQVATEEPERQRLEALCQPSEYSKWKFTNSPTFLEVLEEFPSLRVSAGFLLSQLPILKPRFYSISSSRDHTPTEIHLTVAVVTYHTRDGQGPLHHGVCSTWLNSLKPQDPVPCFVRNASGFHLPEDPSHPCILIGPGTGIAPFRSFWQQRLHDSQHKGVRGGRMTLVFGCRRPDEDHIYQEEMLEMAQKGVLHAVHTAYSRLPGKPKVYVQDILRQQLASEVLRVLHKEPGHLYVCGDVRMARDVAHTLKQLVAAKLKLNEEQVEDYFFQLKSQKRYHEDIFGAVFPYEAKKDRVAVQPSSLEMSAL

Row | IC50 [1] [nM] | SMILES | IC50 (Nitric oxide synthase 1) [nM] | IC50 (Nitric oxide synthase 3) [nM]
1 | > 5000 | Cc1cc(N)nc(CC(C)OCCF)c1 (stereo not drawn) |  | 
2 | > 5000 | COCCC(C)Cc1cc(C)cc(N)n1 (stereo not drawn) |  | 
3 | > 5000 | CSCCC(C)Cc1cc(C)cc(N)n1 (stereo not drawn) |  | 
4 | > 5000 | COC(C)Cc1cc(C)cc(N)n1 (stereo not drawn) |  | 
5 | 220 | Cc1cc(N)nc(CC(C)F)c1 (stereo not drawn) |  | 1500
6 | 1780 | Cc1cc(N)nc(CC(C)O)c1 (stereo not drawn) |  | 
7 | 282 | C/C=C/c1cc(C)cc(N)n1 |  | 

Row | SMILES | IC50 [1] [nM] | IC50 (Nitric oxide synthase 1) [nM] | IC50 (Nitric oxide synthase 3) [nM]
8 | Cc1cc(N)nc(CC(C)CCF)c1 (stereo not drawn) | 731 |  | 
9 | Cc1cc(N)nc(CCCF)c1 | 57.6 | 514 | 1430
10 | Cc1cc(N)nc(CCCCF)c1 | 170 |  | 

From ChEMBL document CHEMBL1153433, “Design and synthesis of 2-amino-4-methylpyridine analogues as inhibitors for inducible nitric oxide synthase and in vivo evaluation of [18F]6-(2-fluoropropyl)-4-methyl-pyridin-2-amine as a potential PET tracer for inducible nitric oxide synthase” (J Med Chem, 2009)
